From paper PMC2741613 (Journal of the American Chemical Society, 2009)
Where two headings read alike, the source gives them in different places. Non-standard residues stand in square brackets, D forms with d. Residues, ends and D or L forms follow the SMILES beside them. F2Pmp = N[CH](Cc1ccc(C(F)(F)P(=O)(O)O)cc1)C(=O)O

Key:
TC-PTP = molecular target: T1, TC-PTP (Homo sapiens, UniProt P17706); assay: TC-PTP-catalyzed pNPP hydrolysis inhibition; type: biochemical; conditions: for IC50: pNPP 2 mM, pH 7.0, 25 °C; for fold enhancement relative to parent compound 5: IC50/affinity for TC-PTP versus compound 5
T1 sequence (P17706 1-415): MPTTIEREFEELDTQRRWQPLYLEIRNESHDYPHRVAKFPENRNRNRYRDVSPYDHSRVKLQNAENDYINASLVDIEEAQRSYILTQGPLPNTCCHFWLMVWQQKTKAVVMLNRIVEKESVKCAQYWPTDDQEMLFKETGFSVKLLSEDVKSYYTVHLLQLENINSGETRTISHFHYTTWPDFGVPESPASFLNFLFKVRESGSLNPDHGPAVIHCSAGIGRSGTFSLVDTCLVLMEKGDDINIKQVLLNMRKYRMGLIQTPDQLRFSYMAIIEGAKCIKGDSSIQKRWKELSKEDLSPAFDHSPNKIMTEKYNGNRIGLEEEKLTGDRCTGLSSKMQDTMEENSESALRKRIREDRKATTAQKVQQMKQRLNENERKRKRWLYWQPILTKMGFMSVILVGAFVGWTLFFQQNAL
How it was run: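 IC50: enzyme added last (10 nM or 0.4 nM final) to 2 mM pNPP (Km) plus varied test compound, 30 min at room temperature, NaOH quench, A405. Reversibility: enzyme preincubated with test compound 30 min before pNPP. Mode/Ki: 0.4 nM enzyme, varied pNPP and inhibitor, kinetic fit.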

[1] = tested on: tyrosine phosphorylation of EGFR in PTP1B−/− mouse embryo fibroblast cells; assay: EGF-stimulated EGFR phosphorylation in cells; type: cell-based; conditions: 200 nM
How it was run: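 PTP1B−/− mouse embryo fibroblasts were given test compound for 2 hr, then EGF 2 ng/mL for 10 min. Lysis in HEPES pH 7.4 buffer with pervanadate, fluoride and protease inhibitors, cleared at 15,000 rpm for 10 min, protein by BCA. EGFR immunoprecipitated from 1 mg lysate (4 °C, 2 h; protein A/G 2 h). SDS-PAGE, anti-pTyr immunoblot, ECL detection.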

Row | Structure (SMILES) | IC50 (TC-PTP; read-out: IC50 for TC-PTP) [nM] | fold enhancement relative to parent compound 5 (TC-PTP) [fold] | IC50 (TC-PTP; read-out: IC50 for the TC-PTP-catalyzed reaction) [nM] | effect on EGFR phosphorylation [1]
1 | CC(=O)NCCCCC(NC(=O)C(Cc1ccc(C(F)(F)P(=O)(O)O)cc1)NC(C)=O)C(N)=O (stereo not shown) [Compound 5] (Ac-[F2Pmp]-Lys(Ac)-NH2; configuration not given here) | 2000 | – | – | –
2 | CCc1ccc(C(=O)NCCCCC(NC(=O)C(Cc2ccc(C(F)(F)P(=O)(O)O)cc2)NC(C)=O)C(N)=O)cc1 (stereo not shown) [Compound 6] | – | 12.5 | 160 ± 20 | –
3 | CCc1ccc(C(=O)NCCCCC(NC(=O)C(Cc2ccc(C(F)(F)P(=O)(O)O)cc2)NC(=O)C(Cc2ccccc2)NC(C)=O)C(N)=O)cc1 (stereo not shown) [Compound 7] | – | 77 | – | –
4 | CCc1ccc(C(=O)NCCCCC(NC(=O)C(Cc2ccccc2)NC(=O)C(Cc2ccccc2)NC(=O)COC2CC(C)CCC2C(C)C)C(N)=O)cc1 (stereo not shown) [Compound 9] | > 1000 | – | – | no effect
5 | O=C(N[C@@H](Cc1ccc(C(F)(F)P(=O)(O)O)cc1)C(=O)O)OCC1c2ccccc2-c2ccccc21 [Fmoc-F2Pmp-OH, reference compound] | 20000 | – | – | –
